Measurements: the EternaBench riboswitch data

Test system: MS2 coat protein
Experiment: apparent Kd, MS2 coat protein; higher = weaker binding; RNA-MaP array; FMN 200 µM where present
In short: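 The apparent Kd comes from binding curves fitted cluster by cluster, filtered, and summarised as a median. Those curves followed SNAP-549-labelled MS2 coat protein from 0.7 or 1.5 nM, doubling to 3 µM, on Illumina sequencing-chip clusters where stalled E. coli RNA polymerase had transcribed the designs, without and then with constant ligand. The buffer was 100 mM Tris-HCl pH 7.5, 80 mM KCl, 4 mM MgCl2, BSA, DTT, yeast tRNA and Tween-20, and green signal was normalised to red-channel RNA signal and control-cluster median Fmax.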

[1] = designed as: OFF switch for flavin mononucleotide, no ligand
[2] = ligand present: flavin mononucleotide, designed as: OFF switch for flavin mononucleotide
[3] = designed as: ON switch for flavin mononucleotide, no ligand
[4] = ligand present: flavin mononucleotide, designed as: ON switch for flavin mononucleotide

Sequence: GUCAGUCGAGGAUAUACGAUCGUGCUUCGGCACGUAAGAUCACAUGAGGAUCACCCAUGUAGAAGGCGACUGAC
- apparent Kd [1]: 32.5 nM
- apparent Kd [2]: 257 nM

Sequence: UUUGGGAACUCUAUGGGCCGCUACAUGAGGAUCACCCAUGUGCAGGAUAUAGGUGUUACUACCGCCUAGAAGGGCACAGACUGA
- apparent Kd [1]: 23.4 nM
- apparent Kd [2]: 42.5 nM

Sequence: GGAUCUUGGGUCAGGAUAUGCUGACAGCCAUGUCAGCAGAAGGGACAUGAGGAUCACCCAUGUGCUCGGUUUUG
- apparent Kd [1]: 10.3 nM
- apparent Kd [2]: 18.1 nM

Sequence: GGAUCGGACAGAGGAUAUACGUGCUAGAGAUACUAGCAAAAUUUCCUCACAUGAGGAUCACCCAUGUAGAAGGCUGUCCUAUCG
- apparent Kd [1]: 15.9 nM
- apparent Kd [2]: 327 nM

Sequence: GGAGACCUCACAGGAUAUGCUGGACUUUGUCCAGCAGAAGGGUGAACAUGAGGAUCACCCAUGUGGUCUUCCAAAAUAUUUAAU
- apparent Kd [3]: 693 nM
- apparent Kd [4]: 280 nM

Sequence: AUUAUACAUGAGGAUCACCCAUGUAAUUAAUCUAGUAAGAUCUAGGAUAUCAGCUCGAUUAGAGCUGAGAAGGAGAUCACAUGU
- apparent Kd [3]: 52.9 nM
- apparent Kd [4]: 22.2 nM

Sequence: GCAGGCUUCGAGAAGGACAUGAGGAUCACCCAUGUGCGUGUGAAGCAGCCGUGAGGCUGCAUCAUGUAGGAUAUCGGAGUCUGC
- apparent Kd [1]: 70.8 nM
- apparent Kd [2]: 573 nM

Sequence: UUAUUAAGUGUGAGGAUAUGCUGGUCCUUGGAUCAGCAGAAGGCACAUGAGGAUCACCCAUGUACAAUAUAUUA
- apparent Kd [1]: 38.5 nM
- apparent Kd [2]: 251 nM

Sequence: CCGGAUACGGGUAGCUGACAUGAGGAUCACCCAUGUGAAUCUGAGGAUAUGGAUCCUAAUUGGAUCCAGAAGGCAGUCAGCUAC
- apparent Kd [3]: 618 nM
- apparent Kd [4]: 61.5 nM

Sequence: AUUGUGUUAGGAUAUGCUUAUGGUGGGUAGUCCAGUAUGAAGUAGAAGGGACAUGAGGAUCACCCAUGUGCUCA
- apparent Kd [1]: 60.1 nM
- apparent Kd [2]: 56.2 nM

Sequence: AGUCGGAGCAGAGGAUAUUACAUGAGGAUCACCCAUGUAUUAAAUGGAAGCUGGAAACAGCAAUGUAAGAAGGCUGCUCCGACA
- apparent Kd [1]: 62.4 nM
- apparent Kd [2]: 284 nM

Sequence: UCUUGACAUGAGGAUCACCCAUGUCAGGAUAUAGUAGGACAAAUAAAUAAAAGUUCUACUAGAAGGGAUAUGGG
- apparent Kd [1]: 24.9 nM
- apparent Kd [2]: 46.8 nM

Sequence: AGCUGGUGACAGCAAGAAACUUCACAUGAGGAUCACCCAUGUAGAAGGCUGUACGGUUACCGUACAGAGGAUAUACAUUGAAGU
- apparent Kd [1]: 7.16 nM
- apparent Kd [2]: 13.3 nM

Sequence: GGCUACAUCGGAGGAUAUCAUGUAAAUACAUGAGGAUCACCCAUGUCGAUGGAGACAUCGGAGAUUGAGAAGGCCGAUGUACCG
- apparent Kd [3]: 182 nM
- apparent Kd [4]: 8.49 nM

Sequence: CCUGUACAUGAGGAUCACCCAUGUUAGGAUAUCUCGCCGUCGGCUUGCCGACGGUAUUAGAGAAGGGACAAGGG
- apparent Kd [1]: 32.3 nM
- apparent Kd [2]: 37.6 nM

Sequence: GCACGAGACUAAGGAUAUGGAGUGUCUACAUUAAACAUGAGGAUCACCCAUGUAGAGAGUACGAUUCAGAAGGUAGAGACGUGC
- apparent Kd [3]: 48.6 nM
- apparent Kd [4]: 22.1 nM

Sequence: UCACGGGAUUGAGGAUAUAUAUAAAUUUAUACAAUAGAAGGCAAAUUUUUAGUUUUUUCACUUUACAUGAGGAUCACCCAUGUU
- apparent Kd [1]: 26.2 nM
- apparent Kd [2]: 24.2 nM

Sequence: UGGUUGCGAGUAGGAUAUGGUGUUUUUGUUUGGUUAGAAGGGUUCGUGAUUGUGACAUGAGGAUCACCCAUGUGUGUUGUUGUU
- apparent Kd [3]: 63.6 nM
- apparent Kd [4]: 70.5 nM

Sequence: GCCAUCGCAUGAGGAUAUGCUCCCGUUUCGGGAGCAGAAGGCAUGUCAUAAGACAUGAGGAUCACCCAUGUAGAUAAGAUGGCA
- apparent Kd [3]: 310 nM
- apparent Kd [4]: 11.4 nM

Sequence: UCCAAACCGUAGAAGGGUGACAUGAGGAUCACCCAUGUGCAGCAGCCGUGAACGGCCAUGCUGCCACAGGAUAUACGGAGGAGU
- apparent Kd [3]: 28.9 nM
- apparent Kd [4]: 67.3 nM

Sequence: CUUUUGGGAGGAUAUACAUGAGGAUCACCCAUGUGGUCGUGACCAAGUAAGCGCACUCGUAGAAGGCCCACGAC
- apparent Kd [1]: 66.7 nM
- apparent Kd [2]: 98 nM

Sequence: GCACAUGAUACAGGAUAUGUUUUGGAUUUUAUAUUCAGUUAUAUAAUAUUUACAGAAGGGUAUACAUGAGGAUCACCCAUGUGC
- apparent Kd [1]: 61.1 nM
- apparent Kd [2]: 30.8 nM

Sequence: UUGGACGUCGUAGGAUAUGUAGGAUAUUCCUACAUGAGGAUCACCCAUGUUGACAUGGAAGAAGGACAGUAGGACGAUGUCCAU
- apparent Kd [3]: 251 nM
- apparent Kd [4]: 8.02 nM
